Most compounds without a hit are left out; they make up all but 3% or so of the library.
PvdQ inh: P. aeruginosa PvdQ acylase inhibition; purified PvdQ acylase, fluorescence plate reader; inhibition, % at 10 µM; 340,000 tested, 0.063% active; AID 488965; in the data active = inhibition above about 30%, passing the limit was not always enough;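 also: 0% = vehicle neutral wells and 100% = reference inhibitor wells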
HSF-1 act: increases HSF-1 driven luciferase reporter signal. 300,000 tested, 1.7% active. activation, % at 9 µM. NIH3T3-HGL HSF-1 luciferase reporter, MG132, 8 h; 100% = twice DMSO control signal;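 active = mean replicate activation of at least 50% with a set share of replicates each reaching 50%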;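 also: 0% = median of the neutral control wells and 100% = twice that signal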
N-glyco inh: N-linked glycosylation inhibition; 360,000 tested, 0.23% active; AID 588692; D54 ERlucT glycosylation luciferase reporter, 24 h; percent of 100 nM tunicamycin response; reporter increase, % at 12.5 µM;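 active = mean luciferase reporter signal, scaled so untreated is 0 and the glycosylation-blocking control 100, at or above a set limit in every replicate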;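 also: luciferase carries N-glycosylation sites so blocking glycosylation raises the light; 0% = median of neutral control wells and 100% = median of 100 nM tunicamycin wells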
T cruzi repl: T. cruzi replication inhibition. T. cruzi beta-gal in NIH3T3, luminescence, 90 h. inhibition, % (no concentration beside the values). 300,000 tested, 1.4% active. AID 1885;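 active = mean inhibition across valid replicates above about 55%, limit read from the data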;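 also: signal also drops with host cell toxicity which is not excluded here; 0% = plate median of DMSO wells and 100% = zero luminescence signal; higher percent means less beta-gal luminescence so fewer parasites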
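Test system: β-gal T. cruzi (Tulahuen C4) inside NIH/3T3 cells / Quantity: 5,000 cells/well / Measured by: luminescence from GalScreen with 0.05% NP40, read after 60 min / Medium: DMEM plus 2% FBS / Measure: parasite load inhibition, % / Reagent: Tulahuen C4 trypomastigotes, 5000/well / Schedule: co-culture of at least 90 h after 3 h attachment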
PfHsp90 yeast 2: inhibits growth of yeast expressing Plasmodium falciparum Hsp90. S. cerevisiae expressing PfHsp90, BacTiter-Glo ATP, 48 h; yeast lacking PDR1 and PDR3 efflux regulators. inhibition, % at 9.4 µM. 310,000 tested, 0.32% active. AID 504621;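 active = every replicate shows inhibition above about 80%, whatever the replicate mean, limit read from the data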;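 also: 0% = DMSO neutral controls and 100% = 20 µM radicicol positive controls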
CaV13 ICDI inh: Disruptors of the CACNA1D IQ motif to Ca2+-dependent inactivation inhibitor domain association, primary screening, Förster resonance energy transfer in intact living …; HEK cells, CFP/YFP FRET ICDI-IQ, plate reader, 10 min; percent FRET-ratio fall versus neutral wells; inhibition, % at 12.3 µM; AID 743397; 340,000 tested, 0.098% active;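 active = mean replicate inhibition of at least 30% and at least 1% of replicates passing that level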;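 also: 0% = median of the neutral control wells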
An asterisk follows results filed as active; · = no result given; + = active, no number.

SMILES	PvdQ inh	HSF-1 act	N-glyco inh	T cruzi repl	PfHsp90 yeast 2	CaV13 ICDI inh
CC1CCN(Cc2ccc(NC(=O)CC3Oc4ccccc4NC3=O)cc2)CC1 (stereo not given)	-21	-7	-4	-1	10	52*
COc1cccc(N2[C@@H](CC(C)=O)c3ccc(/C=C/C(C)=O)cc3S2(=O)=O)c1	-8	-8	38*	-10	·	-5
O=C(/C=C/c1ccccc1)c1c[nH]c2ccccc12	6	111*	-12	-10	26	-4
OC(Cc1ccccc1Br)c1ncc(-c2ccc(Cl)cc2)[nH]1 (stereo not given)	·	·	0	·	·	-7
O=C1/C(=C/c2cccnc2)SC(=NCc2ccccc2)N1Cc1ccccc1	-2	-21	-1	63*	34	-3
CNCCCOc1cccc(Oc2ccccc2)c1	-12	16	-5	60*	8	2
C/C(=N\NC(=O)c1c([N+](=O)[O-])c(C)nn1C)c1ccc(NC(=O)C2CCCC2)cc1	12	-13	33*	0	22	-3
CCCn1cnc2cc(NCc3ccc(Br)cc3)ccc21	-5	38	-3	17	-8	-4
CC(=O)c1sc2nsc(SCCN3CCOCC3)c2c1N	·	-9	0	-7	·	-7
CN(C(=O)c1ccc(NC(=O)Cc2cccc(NC(=O)C3CCCN(C(=O)C4CC4)C3)c2)cc1)C1CC1 (stereo not given)	-5	·	3	·	-6	-4
Nc1nnc(/C=C/c2ccccc2Cl)s1	-14	70*	-7	3	-14	1
COc1ccc(-c2nnc(-c3ccc(F)cc3)o2)cc1	-26	46	-9	-17	-3	-4
S=C(c1ccc(-c2ccc(Cl)cc2)o1)N1CCCCC1	-10	101*	-14	21	-23	·
CCCNC(=O)c1cc(S(=O)(=O)N2CCC3(CC2)OCCO3)ccc1F	·	·	-2	·	·	-7
CC(C)(C)S(=O)(=O)N1C[C@@H]2CC(=O)C=C2[C@H]1CCO	·	·	·	·	·	-5
OC(c1ccccc1)(c1nc(-c2cc3ccccc3o2)cs1)C(F)(F)F (stereo not given)	·	·	-2	·	·	-5
N#Cc1nc(Cc2ccccc2)oc1NCc1cccnc1	-5	3	1	6	-7	·
O=C(CCC1CCCN(C(=O)c2ccc3cc[nH]c3c2)C1)NCc1ccc(F)c(F)c1 (stereo not given)	8	57*	-3	6	-15	-6
O=C(NN=C(Cc1ccccc1)Cc1ccccc1)c1ccccc1O	-4	-2	2	0	19	0
CC(=O)OC[C@@H]1CN(Cc2ccccc2)C[C@H](n2cnc3c(N(C)C(C)C)ncnc32)O1	·	·	3	·	·	45*
N#C/C(=C\c1ccc([N+](=O)[O-])cc1)c1nc(C2CC2)cs1	-8	57*	5	28	-42	-17
O=[N+]([O-])c1cc(/C=N\Nc2nccs2)ccc1O	·	0	·	9	·	·
Cc1cccc2sc(NNC(=O)c3ccc(S(=O)(=O)N4CCCC(C)C4)cc3)nc12 (stereo not given)	-2	-10	-8	34	-57	43*
C=CCN=C1NC(c2cccc(Cl)c2)C(C(=O)OC)=C(C)N1C (stereo not given)	·	·	·	·	·	-5
Cc1cc(C)n(CC(O)COc2ccc(Cl)cc2)n1 (stereo not given)	-4	50*	2	-2	-5	7
SMILES	PvdQ inh	HSF-1 act	N-glyco inh	T cruzi repl	PfHsp90 yeast 2	CaV13 ICDI inh
CCOC(=O)C1=C(C)Nc2nc3ccccc3n2C1c1ccncc1 (stereo not given)	-1	80*	0	11	3	-4
O=C(Nc1cc(Cl)ccc1N1CCOCC1)c1ccc(N2CCCCC2)c([N+](=O)[O-])c1	4	4	3	22	7	-5
CCOc1ccc(CN2CCN(Cc3[nH]c4ccc(OC)cc4c3C)CC2CCO)cc1 (stereo not given)	7	12	-1	72*	-32	-3
FC(F)(F)c1cc(Cl)c2nc(-c3ccco3)c(Cc3ccccc3C(F)(F)F)n2c1	·	·	·	·	·	-6
NC(CSCc1cccc(Br)c1)C(=O)O (stereo not given)	-12	79*	1	-23	4	-4
COc1cc(-c2nc3ccc(C)cn3c2NCc2ccccc2)ccc1SC1CCCCC1	-5	-6	-8	42	-12	-6
Cc1cc(NC(=O)c2cc([N+](=O)[O-])cc([N+](=O)[O-])c2C)no1	88*	-18	-2	25	-21	0
COc1ccc2nc(NC(=S)N(C)C)sc2c1	-1	34	-14	60*	11	-4
Cc1[nH]n2c(=O)cc(C(C)(C)C)nc2c1-c1ccccc1	-18	-52	3	59*	12	·
C=CCn1c(SCC(=O)NCCO)nc2sc(C)c(C)c2c1=O	-4	6	4	-4	-3	-6
CC1(C(=O)Nc2cccc3cccnc23)CCN1C(=O)Cc1ccc(Cl)cc1Cl (stereo not given)	·	·	-2	·	·	-5
COc1ccc(NC(=S)N(CCc2c(C)[nH]c3ccc(C)cc23)Cc2cccs2)cc1	17	39	-7	21	-3	-6
CC(C)C[C@H](NC(=O)c1ccccc1)C(=O)N1CCC[C@H]1C(=O)NCc1ccccc1	·	·	·	·	·	-2
CCOc1ccc(NC(=O)c2c(NC(=O)CNCCN3CCOCC3)sc3c2CCC3)cc1	-13	11	-3	61*	-1	·
O=C(NO)c1ccc(OC(F)F)cc1	2	-9	36*	12	19	-5
Cc1ccccc1OCC(O)CN1CCN(CCN2C(=O)c3cccc4cccc(c34)C2=O)CC1 (stereo not given)	-7	30	20	56*	5	5
COc1ccc(-c2c(C#N)c(N)nc3c2CCc2ccccc2-3)cc1OC	·	6	·	-14	·	-10
CC(=O)Nc1ccc(CNc2ncnc3ccc(-c4c(C)noc4C)cc23)cc1	-3	·	50*	·	·	-3
Cc1ccnc(NC(=O)c2sc3cc(Cl)ccc3c2Cl)c1	-8	54*	-10	14	-5	-5
C=CCNc1cccc2c1S(=O)(=O)N[C@H](C)CO2	·	·	·	·	·	-8
Cc1nc2[nH]c(=O)n(O)c(=O)c2s1	-7	-2	-1	·	15	-6
N#CC1=C2CCCCC2(O)NC1=O (stereo not given)	·	·	0	·	·	-6
